The values below come from ChEMBL document CHEMBL1123266, “Antibacterial activity of phosphono dipeptides related to alafosfalin” (J Med Chem, 1986).

SMILES strings stand for the structures. In brackets after ≈: the same amount, converted by molar mass.

Experiment [1] relates to Bacillus subtilis. Put plainly: Concentration (IC50) to inhibit the growth of Bacillus subtilis. The class given is functional, organism-based. Put shortly: (§1)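 Broth dilution in a defined liquid peptide medium lacking antagonists of small peptide mimetics. Inocula were overnight cultures grown in this medium at 37 °C and diluted to about 4 × 10^6 cfu/mL. Compound was tested as a doubling dilution series, final 0.065–512 μg/mL, incubated overnight at 37 °C. Turbidity was read, and IC50 is the concentration reducing 24-h growth to 50% of control.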

For experiment [2], the system named is Escherichia coli. Put plainly: Minimum inhibitory concentration (MIC) to control the growth of Escherichia coli strain PCM 2057. Format: functional. Put shortly:
(§2)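 Doubling dilutions of compound were made in a defined liquid peptide medium free of peptide-mimetic antagonists, final 0.065–512 μg/mL. The inoculum was an overnight 37 °C culture diluted to about 4 × 10^6 cfu/mL, incubated overnight at 37 °C. Non-turbid samples were subcultured (0.1 mL) onto solid peptide-medium agar and incubated overnight at 37 °C to assign MIC.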

In experiment [3] the test system is Escherichia coli. Nature of the experiment: Concentration (IC50) to inhibit the growth of Escherichia coli. The class given is functional, organism-based. Put shortly: as §1
For experiment [4], the system named is Klebsiella aerogenes. Put plainly: Concentration (IC50) to inhibit the growth of Klebsiella aerogenes. The class given is functional, organism-based. Put shortly: as §1
In experiment [5] the test system is Klebsiella aerogenes. Put plainly: Minimum inhibitory concentration (MIC) to control the growth of Klebsiella aerogenes strain PCM 2063. The class given is functional. In short, it runs like this:
as §2

Experiment [6] relates to Staphylococcus aureus. Put plainly: Concentration (IC50) to inhibit the growth of Staphylococcus aureus. The class given is functional, organism-based. In short, it runs like this:
as §1

Experiment [7] has as its system Staphylococcus aureus. Put plainly: Minimum inhibitory concentration (MIC) to control the growth of Staphylococcus aureus strain PCM 2054. Format: functional. Put shortly: as §2
The subject of experiment [8] is Serratia marcescens. Nature of the experiment: Concentration (IC50) to inhibit the growth of Serratia marcescens. The class given is functional, organism-based. In short, it runs like this: as §1
Experiment [9] has as its system Serratia marcescens. Put plainly: Minimum inhibitory concentration (MIC) to control the growth of Serratia marcescens strain PCM 549. Format: functional. In short, it runs like this: as §2
The test system of experiment [10] is Enterococcus faecalis. Put plainly: Concentration (IC50) to inhibit the growth of Streptococcus faecalis. Format: functional, organism-based. Put shortly: as §1
The test system of experiment [11] is Enterococcus faecalis. Nature of the experiment: Minimum inhibitory concentration (MIC) to control the growth of Streptococcus faecalis strain PCM 896. Format: functional. In short, it runs like this: as §2
Experiment [12] has as its system Bacillus subtilis. Put plainly: Minimum inhibitory concentration (MIC) to control the growth of Bacillus subtilis strain PCM 1949. The class given is functional. Put shortly:
as §2

As for `CC(N)C(=O)NC(C1CC1)P(=O)(O)O` (stereo unspecified), the IC50 with Bacillus subtilis [1], with Escherichia coli [3], with Klebsiella aerogenes [4], in the experiment with Staphylococcus aureus [6], with Serratia marcescens [8] and in the experiment on Enterococcus faecalis [10] was above 512 µg/mL each time. Moreover, the MIC with Escherichia coli [2], in the experiment with Klebsiella aerogenes [5], in the experiment with Staphylococcus aureus [7], with Serratia marcescens [9], in the experiment on Enterococcus faecalis [11] and against Bacillus subtilis [12] was above 512 µg/mL in each case.

Regarding `CC(=O)OCC(NC(=O)C(C)N)P(=O)(O)O` (stereo unspecified), the IC50 in the experiment with Bacillus subtilis [1] is above 512 µg/mL; in the experiment on Escherichia coli [3], above 512 µg/mL; with Klebsiella aerogenes [4], 96 µg/mL (≈ 378 µM); in the experiment on Staphylococcus aureus [6] it was 0.065 µg/mL (≈ 0.256 µM); in the experiment with Serratia marcescens [8], above 512 µg/mL; in the experiment with Enterococcus faecalis [10], 512 µg/mL (≈ 2010 µM). Also, the MIC in the experiment with Escherichia coli [2], with Klebsiella aerogenes [5], against Staphylococcus aureus [7], with Serratia marcescens [9], against Enterococcus faecalis [11] and in the experiment on Bacillus subtilis [12] was above 512 µg/mL throughout.

For the compound `CC(C)CC(N)C(=O)N1CCCC1P(=O)(O)O` (stereo unspecified), the IC50 in the experiment with Bacillus subtilis [1] is above 512 µg/mL; in the experiment with Escherichia coli [3], 70 µg/mL (≈ 265 µM); in the experiment with Klebsiella aerogenes [4], 154 µg/mL (≈ 583 µM); with Staphylococcus aureus [6], 35 µg/mL (≈ 132 µM); in the experiment on Serratia marcescens [8] it was 83 µg/mL (≈ 314 µM); with Enterococcus faecalis [10] it was 42 µg/mL (≈ 159 µM). Moreover, the MIC was 128 µg/mL (≈ 484 µM) against Escherichia coli [2]; 256 µg/mL (≈ 969 µM) in the experiment with Klebsiella aerogenes [5]; 64 µg/mL (≈ 242 µM) in the experiment with Staphylococcus aureus [7]; 512 µg/mL (≈ 1940 µM) in the experiment on Serratia marcescens [9]; above 512 µg/mL with Enterococcus faecalis [11]; above 512 µg/mL in the experiment on Bacillus subtilis [12].

Consider `CC(C)CC(N)C(=O)NC(C)P(=O)(O)O` (stereo unspecified), for which the IC50 is 4 µg/mL (≈ 16.8 µM) in the experiment on Bacillus subtilis [1]; 0.09 µg/mL (≈ 0.378 µM) in the experiment on Escherichia coli [3]; 1.6 µg/mL (≈ 6.72 µM) with Klebsiella aerogenes [4]; 8 µg/mL (≈ 33.6 µM) in the experiment on Staphylococcus aureus [6]; 0.1 µg/mL (≈ 0.42 µM) in the experiment on Serratia marcescens [8]; 2 µg/mL (≈ 8.4 µM) with Enterococcus faecalis [10]. Further, the MIC was 8 µg/mL (≈ 33.6 µM) in the experiment with Escherichia coli [2]; above 512 µg/mL in the experiment with Klebsiella aerogenes [5]; 32 µg/mL (≈ 134 µM) in the experiment on Staphylococcus aureus [7]; 0.5 µg/mL (≈ 2.1 µM) in the experiment on Serratia marcescens [9]; above 512 µg/mL against Enterococcus faecalis [11]; 16 µg/mL (≈ 67.2 µM) in the experiment on Bacillus subtilis [12].

As to `CC(C)CC(N)C(=O)NC(Cc1ccccc1)P(=O)(O)O` (stereo unspecified), the IC50 was 0.065 µg/mL (≈ 0.207 µM) in the experiment with Bacillus subtilis [1]; above 512 µg/mL in the experiment with Escherichia coli [3]; above 512 µg/mL in the experiment on Klebsiella aerogenes [4]; 0.6 µg/mL (≈ 1.91 µM) with Staphylococcus aureus [6]; above 512 µg/mL in the experiment with Serratia marcescens [8]; above 512 µg/mL in the experiment with Enterococcus faecalis [10]. In addition, the MIC in the experiment with Escherichia coli [2], in the experiment with Klebsiella aerogenes [5], with Staphylococcus aureus [7], in the experiment with Serratia marcescens [9], against Enterococcus faecalis [11] and in the experiment on Bacillus subtilis [12] was above 512 µg/mL throughout.

As for `CC(N)C(=O)NC(C1CCCCC1)P(=O)(O)O` (stereo unspecified), the IC50 was above 512 µg/mL in the experiment on Bacillus subtilis [1]; above 512 µg/mL with Escherichia coli [3]; above 512 µg/mL with Klebsiella aerogenes [4]; 256 µg/mL (≈ 969 µM) in the experiment on Staphylococcus aureus [6]; above 512 µg/mL in the experiment on Serratia marcescens [8]; above 512 µg/mL in the experiment with Enterococcus faecalis [10]. Moreover, the minimal inhibitory concentration (MIC) in the experiment on Escherichia coli [2], against Klebsiella aerogenes [5], with Staphylococcus aureus [7], against Serratia marcescens [9], against Enterococcus faecalis [11] and in the experiment on Bacillus subtilis [12] was above 512 µg/mL in each case.

Take `CC(C)CC(NC(=O)C(C)N)P(=O)(O)O` (stereo unspecified): the IC50 with Bacillus subtilis [1] was 153 µg/mL (≈ 642 µM); with Escherichia coli [3], above 512 µg/mL; in the experiment with Klebsiella aerogenes [4], above 512 µg/mL; in the experiment on Staphylococcus aureus [6], 48 µg/mL (≈ 201 µM); with Serratia marcescens [8], above 512 µg/mL; with Enterococcus faecalis [10] it was 90 µg/mL (≈ 378 µM). Also, the MIC in the experiment with Escherichia coli [2] was above 512 µg/mL; against Klebsiella aerogenes [5], above 512 µg/mL; against Staphylococcus aureus [7], 256 µg/mL (≈ 1070 µM); with Serratia marcescens [9], above 512 µg/mL; in the experiment on Enterococcus faecalis [11], above 512 µg/mL; in the experiment with Bacillus subtilis [12] it was above 512 µg/mL.

Consider `CC(N)C(=O)NC1(P(=O)(O)O)CCCCC1` (stereo unspecified), for which the 50% inhibitory concentration (IC50) with Bacillus subtilis [1], in the experiment on Escherichia coli [3], in the experiment with Klebsiella aerogenes [4], in the experiment on Staphylococcus aureus [6], with Serratia marcescens [8] and in the experiment on Enterococcus faecalis [10] was above 512 µg/mL throughout. For the same compound, the MIC in the experiment with Escherichia coli [2], against Klebsiella aerogenes [5], in the experiment on Staphylococcus aureus [7], against Serratia marcescens [9], against Enterococcus faecalis [11] and against Bacillus subtilis [12] was above 512 µg/mL each time.
